Holding throughout (format): functional
One test concerns A2780. The test is described as follows: Antiproliferative activity against human A2780 cells after 48 hrs by SRB assay. Conditions: A2780, 48 h. Put shortly: (§1)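 NCI protocol, SRB read-out after 48 h continuous drug exposure. GI50, TGI and LC50 derived; 100 μM was the top concentration tested, with TGI and LC50 reported only when under 100 μM. GI50 values are means of two to four experiments ± standard deviation.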
For orientation: Sulforhodamine B stains cellular protein and so reports cell mass.

Test [1] relates to SW1573. The test can be described thus: Antiproliferative activity against human SW1573 cells after 48 hrs by SRB assay. Conditions: SW1573, 48 h. In a few lines: as §1
In test [2] the test system is WiDr. The test is described as follows: Antiproliferative activity against human WiDr cells after 48 hrs by SRB assay. In a few lines:
as §1

Test [3] relates to SW1573. The test can be described thus: Cell cycle arrest in human SW1573 cells assessed as accumulation at G2/M phase at 10 uM after 24 hrs relative to control. Put shortly:
(§2)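 Cells seeded at 0.7–1 × 10⁶ per well and left 24 h, then exposed 24 h to 10 or 20 μM beside untreated controls. Trypsinized, fixed in ice-cold 70% ethanol overnight at −20 °C, treated with RNAse and propidium iodide 30 min at 37 °C in the dark. DNA content read by flow cytometry (25,000 cells/sample); G2/M percentage compared with control.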

Test [4] relates to WiDr. The test can be described thus: Cell cycle arrest in human WiDr cells assessed as accumulation at G2/M phase at 10 uM after 24 hrs relative to control. Put shortly:
as §2

Test [5] concerns SW1573. The test can be described thus: Cell cycle arrest in human SW1573 cells assessed as accumulation at G2/M phase at 20 uM after 24 hrs relative to control. In a few lines: as §2
For test [6], the system named is WiDr. The test can be described thus: Cell cycle arrest in human WiDr cells assessed as accumulation at G2/M phase at 20 uM after 24 hrs relative to control. Put shortly:
as §2

The results in this text go back to ChEMBL document CHEMBL1144642, “Antiproliferative activity of 2-alkyl-4-halopiperidines and 2-alkyl-4-halo-1,2,5,6-tetrahydropyridines in solid tumor cell lines” (2007).

Structures are written as SMILES. A value given as a limit tells only on which side of the number the result lay.

As for `Cc1ccc(S(=O)(=O)N2CC[C@@H](Cl)C[C@@H]2CC(C)C)cc1`, the GI50 (in general, the concentration giving 50% growth inhibition) in the test with A2780 amounted to 36 µM; in the test on SW1573 [1] it was 19 µM; in the test on WiDr [2], 22 µM.

Consider `CCCCCCCC1C=C(Cl)CCN1S(=O)(=O)c1ccc(C)cc1` (centres undefined), for which the GI50 amounted to 92 µM in the test on A2780, 49 µM in the test with SW1573 [1] and 50 µM in the test on WiDr [2].

Consider `Cc1ccc(S(=O)(=O)N2CCC(Cl)=CC2C2CCCCC2)cc1` (centres undefined), for which the 50% growth inhibitory concentration (GI50) with A2780 stood at 39 µM; in the test with SW1573 [1] it was 62 µM; with WiDr [2], 24 µM.

For `Cc1ccc(S(=O)(=O)N2CCC(Cl)=CC2c2ccccc2)cc1` (centres undefined), in the test with A2780, the GI50 turned out to be 17 µM, the LC50 (50% lethal concentration) worked out at 86 µM and total growth inhibition (TGI) required 42 µM. In the test with SW1573 [1], the GI50 is 16 µM; the LC50 (in general, the concentration that kills 50% of the test population) came out at 87 µM; the total growth inhibition concentration (TGI) – broadly, the concentration giving total growth inhibition – was 37 µM. In addition, in the test with WiDr [2], the concentration for 50% growth inhibition (GI50) came to 18 µM, the LC50 (50% lethal concentration) was 91 µM and the concentration for total growth inhibition (TGI) turned out to be 77 µM.

On to `Cc1ccc(S(=O)(=O)N2CC[C@@H](Br)C[C@@H]2CC(C)C)cc1`, for which the 50% growth inhibitory concentration (GI50) in the test with A2780 came out at 39 µM; in the test on SW1573 [1], 22 µM; in the test on WiDr [2], 14 µM.

With `Cc1ccc(S(=O)(=O)N2CC[C@@H](Br)C[C@@H]2C2CCCCC2)cc1`, the GI50 in the test with A2780 was > 100 µM; in the test with SW1573 [1] it was 82 µM; in the test with WiDr [2], 14 µM.

With `Cc1ccc(S(=O)(=O)N2CC[C@@H](Br)C[C@@H]2c2ccccc2)cc1`, the GI50 in the test on A2780 is > 100 µM; in the test with SW1573 [1] it was > 100 µM; with WiDr [2], 36 µM.

For `Cc1ccc(S(=O)(=O)N2CC[C@@H](Br)C[C@@H]2Cc2ccccc2)cc1`, the GI50 in the test with A2780 turned out to be 63 µM; with SW1573 [1], 73 µM; in the test on WiDr [2], 37 µM.

For `Cc1ccc(S(=O)(=O)N2CC=C(Br)CC2)cc1`, the GI50 with A2780, in the test on SW1573 [1] and in the test with WiDr [2] was > 100 µM in each case.

`Cc1ccc(S(=O)(=O)N2CCC(Br)=CC2CC(C)C)cc1` (centres undefined): the GI50 in the test on A2780 was determined as 36 µM; in the test with SW1573 [1], 26 µM; with WiDr [2] it was 16 µM.

For the molecule `Cc1ccc(S(=O)(=O)N2CCC(Br)=CC2C2CCCCC2)cc1` (centres undefined), the results for the GI50 in the test on A2780, with SW1573 [1] and in the test with WiDr [2] were 44 µM, 65 µM and 18 µM, respectively.

Consider `Cc1ccc(S(=O)(=O)N2CCC(Br)=CC2c2ccccc2)cc1` (centres undefined), for which the GI50 in the test on A2780 turned out to be 49 µM; in the test with SW1573 [1] it was 54 µM; in the test with WiDr [2], 29 µM.

With `Cc1ccc(S(=O)(=O)N2CCC(Br)CC2)cc1`, the GI50 in the test on A2780, in the test on SW1573 [1] and in the test with WiDr [2] was > 100 µM in each case.

Take `Cc1ccc(S(=O)(=O)N2CC[C@@H](Cl)C[C@@H]2C2CCCCC2)cc1`: the concentration for 50% growth inhibition (GI50) turned out to be 72 µM with A2780, 53 µM in the test on SW1573 [1] and 15 µM in the test on WiDr [2].

As to `Cc1ccc(S(=O)(=O)N2CC[C@@H](Cl)C[C@@H]2c2ccccc2)cc1`, the GI50 in the test with A2780 was > 100 µM; with SW1573 [1], > 100 µM; with WiDr [2], 37 µM.

For the molecule `Cc1ccc(S(=O)(=O)N2CC[C@@H](Cl)C[C@@H]2Cc2ccccc2)cc1`, the GI50 with A2780 came out at 19 µM; in the test with SW1573 [1], 12 µM; in the test on WiDr [2], 20 µM. Also, the TGI with A2780 worked out at 50 µM; in the test with SW1573 [1], 66 µM.

Regarding `CCCCCCC[C@H]1C[C@H](Cl)CCN1S(=O)(=O)c1ccc(C)cc1`, the GI50 with A2780 was > 100 µM; in the test with SW1573 [1], > 100 µM; in the test on WiDr [2] it was 54 µM.

As for `Cc1ccc(S(=O)(=O)N2CCC(Cl)CC2)cc1`, the GI50 with A2780, with SW1573 [1] and in the test on WiDr [2] was > 100 µM each time.

As to `Cc1ccc(S(=O)(=O)N2CCC(Br)=CC2Cc2ccccc2)cc1` (centres undefined), the GI50 in the test on A2780 turned out to be 27 µM; in the test on SW1573 [1], 21 µM; in the test on WiDr [2] it was 24 µM. The TGI with A2780 amounted to 77 µM; in the test with SW1573 [1] it was 78 µM; in the test with WiDr [2], 71 µM.

For `CCCCCCC[C@H]1C[C@H](Br)CCN1S(=O)(=O)c1ccc(C)cc1`, the 50% growth inhibitory concentration (GI50) with A2780, with SW1573 [1] and in the test with WiDr [2] was > 100 µM in each case.

For `Cc1ccc(S(=O)(=O)N2CC=C(Cl)CC2)cc1`, the GI50 with A2780, in the test on SW1573 [1] and with WiDr [2] was > 100 µM in each case.

As for `Cc1ccc(S(=O)(=O)N2CCC(Cl)=CC2Cc2ccccc2)cc1` (centres undefined), the GI50 was 4.8 µM with A2780, 6.6 µM in the test with SW1573 [1] and 3.3 µM with WiDr [2]. The molecule further displayed an LC50 (50% lethal concentration) with WiDr [2] of 79 µM. This molecule also registered a TGI with WiDr [2] of 14 µM. In addition, the Activity in the test with SW1573 [3] is given as 25%; in the test with WiDr [4], 53%; in the test on SW1573 [5] it was 38%; with WiDr [6], 81%.

Turning to `CCCCCCCC1C=C(Br)CCN1S(=O)(=O)c1ccc(C)cc1` (centres undefined), the figures for the GI50 with A2780, in the test on SW1573 [1] and in the test on WiDr [2] were > 100 µM, 49 µM and 40 µM, respectively.

For the molecule `Cc1ccc(S(=O)(=O)N2CCC(Cl)=CC2CC(C)C)cc1` (centres undefined), the figures for the concentration for 50% growth inhibition (GI50) in the test on A2780, in the test with SW1573 [1] and with WiDr [2] were 35 µM, 31 µM and 21 µM, respectively.
